In ChEMBL document CHEMBL3351225, “Design, synthesis, and structure-activity and structure-pharmacokinetic relationship studies of novel [6,6,5] tricyclic fused oxazolidinones leading to the discovery of a potent, selective, and orally bioavailable FXa inhibitor” (J Med Chem, 2014):

Legend:
[1] = AUC (0 to infinity) in Sprague-Dawley rat at 10 mg/kg, po; format: ADME, organism-based; set-up: time infinity, dose 10 mg/kg, route oral; settings: plasma
Method in brief: (§1)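 Male Sprague-Dawley rats, 200−220 g, four per group. Vehicle was 5% DMSO + 5% Tween-80 in 90% saline. The reference drug was given in 10% DMSO + 10% Tween-80 + 80% PEG400 (40% solution in saline). Serial retrobulbar vein samples were quantified by LC-MS. Parameters came from noncompartmental analysis of mean plasma concentrations.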

Rattus norvegicus [2] = assay: Toxicity in rat assessed as induction of body weight changes at 100 mg/kg, po dosed once daily for 2 weeks; format: organism-based; set-up: dose 100 mg/kg, route oral; settings: in vivo, 336 h
Method in brief: (§2)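 Subacute toxicity in rats: oral dosing once daily for 2 weeks at 50 mg/kg (medium) or 100 mg/kg (high). Behavior, body weight, food intake, organ coefficients and survival rate were monitored.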

Rattus norvegicus [3] = assay: Toxicity in rat assessed as survival rate changes at 100 mg/kg, po dosed once daily for 2 weeks; format: organism-based; set-up: dose 100 mg/kg, route oral; settings: in vivo, 336 h; method in brief: as §2
Cytochrome P450 1A2 = target: T1, Cytochrome P450 1A2 (Homo sapiens, UniProt P05177); assay: Inhibition of CYP1A2 (unknown origin); format: ADME
T1 sequence (P05177 whole entry): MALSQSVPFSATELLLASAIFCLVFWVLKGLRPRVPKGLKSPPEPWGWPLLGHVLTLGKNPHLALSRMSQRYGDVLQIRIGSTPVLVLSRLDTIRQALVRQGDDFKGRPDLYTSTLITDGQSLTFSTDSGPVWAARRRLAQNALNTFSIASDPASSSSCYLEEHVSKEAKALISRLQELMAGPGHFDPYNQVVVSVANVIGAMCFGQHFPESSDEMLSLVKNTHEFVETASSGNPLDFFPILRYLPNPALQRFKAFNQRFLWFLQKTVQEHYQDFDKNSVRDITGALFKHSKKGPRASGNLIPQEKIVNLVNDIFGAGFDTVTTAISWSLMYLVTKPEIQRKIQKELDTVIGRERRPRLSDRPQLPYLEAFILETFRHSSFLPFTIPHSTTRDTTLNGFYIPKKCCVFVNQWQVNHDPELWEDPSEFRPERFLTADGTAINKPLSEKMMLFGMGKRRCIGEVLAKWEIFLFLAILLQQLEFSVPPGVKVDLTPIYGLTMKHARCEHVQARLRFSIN

Rattus norvegicus [4] = assay: Toxicity in rat assessed as induction of food intake changes at 100 mg/kg, po dosed once daily for 2 weeks; format: organism-based; set-up: dose 100 mg/kg, route oral; settings: in vivo, 336 h; method in brief: as §2
Rattus norvegicus [5] = assay: Antithrombotic activity in rat model of FeCl3-induced venous thrombosis assessed as reduction in thrombus formation dosed orally 60 mins before thrombus formation; settings: po
Rattus norvegicus [6] = assay: Toxicity in rat assessed as induction of behavioral changes at 50 mg/kg, po dosed once daily for 2 weeks; format: organism-based; set-up: dose 50 mg/kg, route oral; settings: in vivo, 336 h; method in brief: as §2
Coagulation factor XI = Coagulation factor XI (Homo sapiens, UniProt P03951); assay: Inhibition of human factor 11a using S-2366 chromogenic substrate
Method in brief: (§3)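 Human enzyme and inhibitor were premixed and preincubated, then the chromogenic substrate was added. Substrate levels: 300 μM S-2765 (FXa, trypsin); 200 μM S-2366 (FIIa); 2 mM S-2366 (FVIIa, FXIa). pNA release was monitored continuously at 405 nm for 20 min at 37 °C. IC50 was obtained by nonlinear regression.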

Rattus norvegicus [7] = assay: Toxicity in rat assessed as induction of organ coefficients changes at 50 mg/kg, po dosed once daily for 2 weeks; format: organism-based; set-up: dose 50 mg/kg, route oral; settings: in vivo, 336 h; method in brief: as §2
[8] = Tmax in Beagle dog at 1 mg/kg, po; format: ADME, organism-based, Canis lupus familiaris; set-up: dose 1 mg/kg, route oral; settings: in vivo
Method in brief: (§4)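 Male dogs, three per group. Dosed orally at 1 mg/kg or by intravenous infusion at 0.5 mg/kg. Vehicle was 5% DMSO + 5% Tween-80 in 90% saline, or 10% DMSO + 10% Tween-80 + 80% PEG400 for the reference drug. Foreleg blood samples were quantified by LC-MS. Parameters came from noncompartmental analysis of mean plasma concentrations.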

[9] = AUC (0 to infinity) in Beagle dog at 1 mg/kg, po; format: ADME, organism-based, Canis lupus familiaris; set-up: time infinity, dose 1 mg/kg, route oral; settings: plasma; method in brief: as §4
Rattus norvegicus [10] = assay: Toxicity in rat assessed as induction of behavioral changes at 100 mg/kg, po dosed once daily for 2 weeks; format: organism-based; set-up: dose 100 mg/kg, route oral; settings: in vivo, 336 h; method in brief: as §2
[11] = Oral bioavailability in Sprague-Dawley rat at 10 mg/kg; format: ADME, organism-based; settings: in vivo; method in brief: as §1
Rattus norvegicus [12] = assay: Toxicity in rat assessed as induction of organ coefficients changes at 100 mg/kg, po dosed once daily for 2 weeks; format: organism-based; set-up: dose 100 mg/kg, route oral; settings: in vivo, 336 h; method in brief: as §2
Plasma = assay: Anticoagulant activity in citrated rabbit plasma assessed as activated partial thromboplastin time preincubated for 10 mins at 37 degC by coagulometry; format: functional, Oryctolagus cuniculus
Method in brief: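 Test compound or DMSO added to citrated rabbit plasma (3.8% sodium citrate, 10:90 v/v) and preincubated 10 min at 37 °C. PT and aPTT clotting times measured on a coagulometer with commercial kits. Activity expressed as the concentration needed to double plasma clotting time (CT2, μM).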

Coagulation factor IX = Coagulation factor IX (Homo sapiens, UniProt P00740); assay: Inhibition of human factor 9a using CH3SO2-(D)CHG Gly-Arg-pNA, Biophen-CS51 chromogenic substrate
V79 = assay: Toxicity in Chinese hamster V79 cells by micronucleus Assay; format: cell-based, Cricetulus griseus
[13] = Plasma clearance in Sprague-Dawley rat at 3 mg/kg, iv; format: ADME, organism-based; set-up: dose 3 mg/kg, route intravenous; method in brief: as §1
Prothrombin = Prothrombin (Homo sapiens, UniProt P00734); assay: Inhibition of human factor 2a using L-pyro-Glu-Pro-ArgpNA, S-2366 chromogenic substrate; method in brief: as §3
Cytochrome P450 2D6 = Cytochrome P450 2D6 (Homo sapiens, UniProt P10635); assay: Inhibition of CYP2D6 (unknown origin); format: ADME
Cytochrome P450 2C8 = target: T2, Cytochrome P450 2C8 (Homo sapiens, UniProt P10632); assay: Inhibition of CYP2C8 (unknown origin); format: ADME
T2 sequence (P10632 whole entry): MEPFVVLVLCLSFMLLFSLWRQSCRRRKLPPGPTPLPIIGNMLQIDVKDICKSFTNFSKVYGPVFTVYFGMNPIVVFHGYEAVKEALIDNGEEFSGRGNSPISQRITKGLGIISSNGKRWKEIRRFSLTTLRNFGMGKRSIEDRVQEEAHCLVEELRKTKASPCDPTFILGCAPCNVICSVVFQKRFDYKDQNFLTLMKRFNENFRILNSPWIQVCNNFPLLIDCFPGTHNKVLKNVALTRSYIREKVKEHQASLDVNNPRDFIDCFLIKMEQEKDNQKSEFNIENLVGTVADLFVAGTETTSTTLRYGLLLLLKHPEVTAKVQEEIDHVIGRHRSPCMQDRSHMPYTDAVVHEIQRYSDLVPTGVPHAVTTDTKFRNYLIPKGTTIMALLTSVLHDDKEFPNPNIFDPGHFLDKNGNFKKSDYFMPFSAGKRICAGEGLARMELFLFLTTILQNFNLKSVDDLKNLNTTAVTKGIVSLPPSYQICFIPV

[14] = Elimination half life in Beagle dog at 1 mg/kg, po; format: ADME, organism-based, Canis lupus familiaris; set-up: dose 1 mg/kg, route oral; settings: in vivo; method in brief: as §4
Coagulation factor X = Coagulation factor X (Homo sapiens, UniProt P00742); assay: Inhibition of human factor 10a using N-Z-D-Arg-Gly-Arg-pNA, S-2765 chromogenic substrate
[15] = Elimination half life in Beagle dog at 0.5 mg/kg, iv; format: ADME, organism-based, Canis lupus familiaris; set-up: dose 0.5 mg/kg, route intravenous; settings: in vivo; method in brief: as §4
[16] = Cmax in Beagle dog at 1 mg/kg, po; format: ADME, organism-based, Canis lupus familiaris; set-up: dose 1 mg/kg, route oral; settings: in vivo; method in brief: as §4
[17] = Plasma clearance in Beagle dog at 0.5 mg/kg, iv; format: ADME, organism-based, Canis lupus familiaris; set-up: dose 0.5 mg/kg, route intravenous; method in brief: as §4

Chain of Cytochrome P450 2D6 (P10635 whole entry): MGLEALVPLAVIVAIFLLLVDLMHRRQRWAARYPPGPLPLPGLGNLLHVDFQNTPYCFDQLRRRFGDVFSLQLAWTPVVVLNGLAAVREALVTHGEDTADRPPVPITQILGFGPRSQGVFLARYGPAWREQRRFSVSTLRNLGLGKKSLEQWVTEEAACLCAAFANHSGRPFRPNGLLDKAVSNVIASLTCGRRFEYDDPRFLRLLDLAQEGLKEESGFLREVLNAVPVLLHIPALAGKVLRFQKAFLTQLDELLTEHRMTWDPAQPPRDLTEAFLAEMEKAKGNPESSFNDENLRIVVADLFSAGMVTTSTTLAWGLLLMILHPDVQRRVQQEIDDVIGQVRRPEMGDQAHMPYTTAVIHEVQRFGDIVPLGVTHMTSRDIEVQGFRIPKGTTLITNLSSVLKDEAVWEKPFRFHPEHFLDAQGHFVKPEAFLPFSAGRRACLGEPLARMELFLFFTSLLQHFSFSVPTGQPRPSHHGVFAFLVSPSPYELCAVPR
Chain of Coagulation factor XI (P03951 19-387 limits assumed): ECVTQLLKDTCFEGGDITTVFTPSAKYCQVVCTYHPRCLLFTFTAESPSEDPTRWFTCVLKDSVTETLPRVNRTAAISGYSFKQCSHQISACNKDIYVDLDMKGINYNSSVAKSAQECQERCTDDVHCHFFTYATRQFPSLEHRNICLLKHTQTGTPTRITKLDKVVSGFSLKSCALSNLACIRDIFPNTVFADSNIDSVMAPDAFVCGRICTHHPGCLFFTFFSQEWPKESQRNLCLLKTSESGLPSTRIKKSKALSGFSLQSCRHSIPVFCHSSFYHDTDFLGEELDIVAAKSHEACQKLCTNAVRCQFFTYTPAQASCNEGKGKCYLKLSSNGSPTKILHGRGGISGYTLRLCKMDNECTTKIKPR
Chain of Coagulation factor XI (P03951 388-625 limits assumed): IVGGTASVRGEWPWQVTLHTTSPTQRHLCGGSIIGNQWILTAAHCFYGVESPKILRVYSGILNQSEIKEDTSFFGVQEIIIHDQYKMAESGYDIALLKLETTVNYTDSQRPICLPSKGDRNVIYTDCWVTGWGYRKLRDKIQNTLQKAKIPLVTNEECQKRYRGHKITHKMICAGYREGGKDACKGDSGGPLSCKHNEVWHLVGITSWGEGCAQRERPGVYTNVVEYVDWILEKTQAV
Chain of Coagulation factor IX (P00740 47-191 limits assumed): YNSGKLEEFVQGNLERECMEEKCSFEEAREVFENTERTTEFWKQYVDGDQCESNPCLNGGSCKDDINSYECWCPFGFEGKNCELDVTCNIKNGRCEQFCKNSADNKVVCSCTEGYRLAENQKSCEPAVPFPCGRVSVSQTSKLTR
Chain of Coagulation factor IX (P00740 227-461 limits assumed): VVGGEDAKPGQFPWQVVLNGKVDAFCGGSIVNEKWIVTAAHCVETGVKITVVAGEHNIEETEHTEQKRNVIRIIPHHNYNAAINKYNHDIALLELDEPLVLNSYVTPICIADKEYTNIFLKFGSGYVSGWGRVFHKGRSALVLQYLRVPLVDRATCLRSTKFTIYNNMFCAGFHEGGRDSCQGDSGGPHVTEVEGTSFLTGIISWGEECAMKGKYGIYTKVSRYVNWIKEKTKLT
Chain of Coagulation factor X (P00742 41-179 limits assumed): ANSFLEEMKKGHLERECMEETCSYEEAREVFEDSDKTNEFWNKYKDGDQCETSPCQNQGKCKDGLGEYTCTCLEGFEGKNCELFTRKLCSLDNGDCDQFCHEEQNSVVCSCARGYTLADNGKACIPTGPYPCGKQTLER
Chain of Coagulation factor X (P00742 235-488 limits assumed): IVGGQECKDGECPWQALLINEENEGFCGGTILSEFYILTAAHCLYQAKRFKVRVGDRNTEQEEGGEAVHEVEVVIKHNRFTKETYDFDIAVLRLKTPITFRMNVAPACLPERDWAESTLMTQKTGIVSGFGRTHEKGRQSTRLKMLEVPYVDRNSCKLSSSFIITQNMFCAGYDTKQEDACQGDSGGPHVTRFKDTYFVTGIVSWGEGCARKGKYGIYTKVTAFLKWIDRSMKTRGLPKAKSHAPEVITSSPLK

Structure (SMILES): O=C(NC[C@@H]1OC(=O)N2c3ccc(N4CCOCC4=O)cc3OC[C@@H]12)c1ccc(Cl)s1
- AUC(0-inf) [1]: 33000 ng·h/mL
- Activity (Rattus norvegicus [2]): Non-toxic
- Activity (Rattus norvegicus [3]): Non-toxic
- IC50 (Cytochrome P450 1A2): > 200 µM
- Activity (Rattus norvegicus [4]): Non-toxic
- ED50 (Rattus norvegicus [5]): 5.63 mg/kg
- Activity (Rattus norvegicus [6]): Non-toxic
- IC50 (Coagulation factor XI): > 100 µM
- Activity (Rattus norvegicus [7]): Non-toxic
- Tmax [8]: 0.5 h
- AUC(0-inf) [9]: 1530 ng·h/mL
- Activity (Rattus norvegicus [10]): Non-toxic
- bioavailability [11]: 63.7%
- Activity (Rattus norvegicus [12]): Non-toxic
- 2aPTT (Plasma): 0.14 µM
- IC50 (Coagulation factor IX): > 100 µM
- Activity (V79): Non-toxic
- clearance [13]: 3.35 mL/min/kg
- IC50 (Prothrombin): > 100 µM
- IC50 (Cytochrome P450 2D6): > 200 µM
- IC50 (Cytochrome P450 2C8): 99.7 µM
- half-life [14]: 2 h
- IC50 (Coagulation factor X): 0.00341 µM
- half-life [15]: 3.1 h
- Cmax [16]: 530 ng/mL
- clearance [17]: 6.67 mL/min/kg
